In all, about 65,000 compounds went through this assay and about 1,200 (1.8%) were called active.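 Rule for the calls: active = activation above the mean activation of all tested compounds plus 3 SD (cut at about 50% in these data); inactive = the rest.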 This excerpt belongs to a sample that is enriched for actives.
Target: Steroidogenic factor 1 (Homo sapiens) (UniProt Q13285)
Assay: activators of human SF-1, primary screen, cell-based, CHO-K1, Gal4-SF-1 LBD, luciferase luminescence (AID 522)
Conditions: CHO-K1 Gal4-SF-1 LBD luciferase reporter; at 10 µM; active compounds read high; % increase over DMSO SF-1-specific signal
Procedure, shortened: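 Test system: CHO-K1 cells with Gal4–hSF-1 LBD chimera plus Gal4-driven luciferase; Input: 4,000 cells/well; Compound: 10 µM only; Times: 20 h compound treatment, 37 °C; Measured by: steady-glow luciferase luminescence, read after 15 min reagent incubation; Measure: percent activation versus DMSO; Control set: DMSO and mock-transfected background; Replicates: one test per compound.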

Steroidogenic factor 1 (Homo sapiens), sequence (Q13285 whole entry, looked up, the tested form may be a part): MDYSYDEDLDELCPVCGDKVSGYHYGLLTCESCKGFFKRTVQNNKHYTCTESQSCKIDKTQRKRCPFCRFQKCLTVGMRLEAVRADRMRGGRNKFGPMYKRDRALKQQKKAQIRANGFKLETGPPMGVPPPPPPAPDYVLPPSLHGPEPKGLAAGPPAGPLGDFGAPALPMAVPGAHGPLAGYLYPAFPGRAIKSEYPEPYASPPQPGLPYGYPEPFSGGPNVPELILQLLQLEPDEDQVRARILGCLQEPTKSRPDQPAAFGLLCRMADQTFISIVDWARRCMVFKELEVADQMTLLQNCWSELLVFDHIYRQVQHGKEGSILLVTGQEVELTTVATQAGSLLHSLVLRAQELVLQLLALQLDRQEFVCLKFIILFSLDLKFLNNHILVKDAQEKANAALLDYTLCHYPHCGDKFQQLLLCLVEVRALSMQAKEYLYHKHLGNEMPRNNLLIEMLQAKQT

SMILES	activation
Cc1cccc(N2CCN(S(=O)(=O)c3ccc4c(c3)c(=O)n(C)c(=O)n4C)CC2C)c1 (centres undefined)	3.8% (inactive)
Cc1cc(N2C(=O)C(=O)/C(=C(/O)c3ccccc3)C2c2cccc(Br)c2)no1 (centres undefined)	2.6% (inactive)
CCOC(=O)c1c(C)[nH]c(C(=O)NCc2ccccc2OC)c1C	24.8% (inactive)
CCOC(=O)c1nnn(CC(=O)Nc2cccc(F)c2)c1C(=O)OCC	2.1% (inactive)
Cc1cc(C(=O)NCCCc2ccccc2)no1	16.8% (inactive)
CNC(=O)c1ccc2nc(NC(C)=O)sc2c1	6.1% (inactive)
COC(=O)Cc1cc(=O)n(-c2nc3ccccc3s2)[nH]1	-3% (inactive)
COc1ccc(C(=O)Nc2ccc3c(c2)OCO3)cc1OC	55% (active)
Cc1nc2nc(SCC(=O)NCc3ccco3)nn2c(C)c1Cc1ccccc1	5.7% (inactive)
CN(C(=O)CSc1nnnn1-c1ccccc1)C1CCCCC1	34.6% (inactive)
CC(C)C(NC(=O)OCc1ccccc1)C(=O)OCC(=O)N1C(C)CCCC1C (centres undefined)	-2.9% (inactive)
COc1cccc(N2CCN(C3CC(=O)N(c4ccc(Cl)cc4)C3=O)CC2)c1 (centres undefined)	-14.7% (inactive)
CC(=O)c1cc(C#N)c(SCC(=O)C(C)(C)C)nc1C	57.1% (active)
CCN1C(=O)/C(=C\N2CCN(c3ccccc3)CC2)SC1=S	-22.3% (inactive)
Cc1c(C(=O)CN2CCOCC2)[nH]c2ccccc12	8.5% (inactive)
Fc1ccc2nc(N3CCCCC3)sc2c1	43.3% (inactive)
Cc1occc1C(=O)N1CCCc2ccccc21	-7.2% (inactive)
Cc1cccc(-n2nc3c(c2NC(=O)c2ccc(Br)o2)CSC3)c1C	9.6% (inactive)
CCOC(=O)C1CCCN(C(=O)c2ccc(CS(=O)(=O)c3ccc(Br)cc3)o2)C1 (centres undefined)	19.7% (inactive)
O=C(CSc1nc2[nH]ncc2c(=O)n1-c1ccccc1)N1CCCc2ccccc21	22.2% (inactive)
CCCCOC(=O)NCN1C(=O)C2C3C=CC(C3)C2C1=O (centres undefined)	-13.3% (inactive)
Cc1cc(Br)ccc1NC(=O)C1CCCO1 (centres undefined)	-10.5% (inactive)
Cc1cccc(N2CCN(Cc3c(C)n(C)n(-c4ccccc4)c3=O)CC2)c1C	15.3% (inactive)
CC(=NCC1CCCO1)c1c(O)[nH]c(=O)[nH]c1=O (centres undefined)	12.9% (inactive)
COc1ccc(-n2nnc3c(=O)n(CC(=O)OCc4ccccc4)cnc32)cc1	9.3% (inactive)
Cc1ccsc1-c1nc(CSCC(=O)NCCN2CCCC2)c(C)o1	3.6% (inactive)

SMILES	activation
Cc1ccc(F)cc1NC(=O)Cc1nn(C)c(=O)c2ccccc12	-42.9% (inactive)
O=C(CCS(=O)(=O)c1ccccc1)Nc1nc2c(s1)CCCC2	3.8% (inactive)
O=C(Nc1nnc(CCc2ccccc2)s1)C1CCCO1 (centres undefined)	21.6% (inactive)
COc1ccc(C(=O)Nc2ccc(S(=O)(=O)Nc3onc(C)c3C)cc2)cc1OC	-3.3% (inactive)
O=C(Cc1nn[nH]n1)NCCC1=CCCCC1	3.7% (inactive)
O=S(=O)(c1cccc(-c2nnc(SC(F)F)n2-c2ccccc2)c1)N1CCCCC1	4.3% (inactive)
CCCCOC(=O)c1[nH]c(C)c(C(=O)OC)c1C	77.7% (active)
CCC(=O)NC(=Nc1nc2ccccc2s1)NC(=O)CC	60.7% (active)
CCCn1c(O)c(CN2CCCC(C)C2)c(C)c(C#N)c1=O (centres undefined)	-4.9% (inactive)
O=C(Nc1ccc(Oc2ccccc2)cc1)c1ccco1	44% (inactive)
CCc1nnc(NC(=O)c2ccc(S(=O)(=O)NC3CCCCC3)cc2)s1	6.1% (inactive)
CN(c1ccc(C(=O)N2CCc3ccccc3C2)cc1)S(C)(=O)=O	22.9% (inactive)
COC(=O)c1sc(NC(=O)c2csc3c2CCCC3)nc1C	50.9% (active)
COc1ccc(CC(=O)Nc2ccc(-c3nnc(-c4ccccc4)o3)cc2)cc1	-59.5% (inactive)
CC(NC(=O)c1cc(-c2ccccc2)on1)c1ccccc1 (centres undefined)	1.6% (inactive)
Cc1nnc(Sc2nc3c(c(=O)[nH]c(=O)n3C)n2Cc2ccccc2)s1	-15% (inactive)
CS(=O)(=O)c1ccc2nc(NC(=O)C3C4C=CC(C4)C3C(=O)O)sc2c1 (centres undefined)	8.1% (inactive)
O=C(Cc1ccccc1)n1nc(-c2ccccc2)nc1NCc1ccco1	50.5% (active)
O=C(c1cccc(C(=O)N2CCc3ccccc32)n1)N1CCc2ccccc21	-0.8% (inactive)
Cc1ccc(C(=O)Nc2nnc(-c3ccncc3)s2)o1	21.8% (inactive)
Cc1ccc(C(=O)NC2CC(C)(C)NC(C)(C)C2)c(C)c1	4.3% (inactive)
CCOC(=O)CSc1nnc(CNC(=O)c2ccco2)n1-c1ccc(F)cc1	3.4% (inactive)
COc1cccc2sc(Nc3nc(C)c(C(C)=O)s3)nc12	109% (active)
CCOC(=O)c1ccc(-n2c(C)nc3c(cnn3-c3ccccc3C)c2=O)cc1	17.1% (inactive)
CCOC(=O)c1c(C)[nH]c(C(=O)COc2ccc3c(c2)OCO3)c1C	28.5% (inactive)
COc1ccc(S(=O)(=O)N2CCCC(C(=O)Nc3ccc(NC(=O)c4ccccn4)cc3)C2)cc1 (centres undefined)	63.3% (active)

SMILES	activation
c1c2c(cc3sc(N4CCCCC4)nc13)OCCO2	-71.4% (inactive)
N#CC1=C(N)C(C#N)(C#N)[C@H](c2ccsc2)[C@H]2COCC=C12	-1.6% (inactive)
CCOC(=O)C1Cn2c(nc3c(c2=O)C(C)(CC)Cc2ccccc2-3)S1 (centres undefined)	-8.9% (inactive)
Cc1cc(NC(=O)COc2ccc(Cl)cc2Cl)n(CCC#N)n1	28.2% (inactive)
CC(C)C[C@H](NC(=O)Nc1cccc(C(F)(F)F)c1)C(=O)O	-1.1% (inactive)
N#C/C(=C1\CCCN1)c1nc(-c2ccccc2)cs1	30% (inactive)
COc1cccc(N(CC(=O)Nc2cccc(N(C)S(C)(=O)=O)c2)S(C)(=O)=O)c1	1.3% (inactive)
CC(C)Cc1cc(C(=O)NCCc2ccccc2)no1	80.7% (active)
COc1ccc(S(=O)(=O)NC2(C(F)(F)F)N=C3SCCN3C2=O)cc1 (centres undefined)	19.3% (inactive)
CN1CCN(CC(=O)Nc2sc3c(c2C#N)CCC(C(C)(C)C)C3)CC1 (centres undefined)	17.2% (inactive)
c1ccc(Nc2nc(-c3ccncc3)cs2)nc1	36.9% (inactive)
Cn1c(=NC(=O)c2ccco2)sc2cccc(F)c21	91.8% (active)
CCOC(=O)c1nc(-c2ccc3c(c2)OCO3)[nH]c1C	46.3% (inactive)
CCCc1[nH]nc2c1C(c1ccc(Br)s1)C(C#N)=C(N)O2 (centres undefined)	15.9% (inactive)
O=C(Nc1ccc(-c2nnc(-c3ccccc3)o2)cc1)c1ccc(Br)o1	10.9% (inactive)
Cc1ccc(C2CC(=O)NC(SCC(=O)OCc3ccccc3)=C2C#N)o1 (centres undefined)	-4.2% (inactive)
COc1ccc(CCNC(=O)c2cc(-c3ccc4c(c3)OCO4)on2)cc1OC	3.9% (inactive)
O=C(CSc1nnc(-c2ccc(NS(=O)(=O)c3ccccc3)cc2)o1)NCC1CCCO1 (centres undefined)	-0.8% (inactive)
COc1ccc(-c2cc(C(F)(F)F)n3nc(C(=O)N4CCOCC4)c(Cl)c3n2)cc1	-9.4% (inactive)
O=C(NCCCN1CCOCC1)c1cc(-c2ccc(Cl)cc2)on1	-2.4% (inactive)
CCc1ccccc1N(CC(=O)NCCSCc1ccco1)S(C)(=O)=O	4.6% (inactive)
O=C(CCc1ccccc1)Nc1cccc(-c2nnc(-c3ccco3)o2)c1	27.9% (inactive)
CCc1nnc(NC(=O)c2cccs2)s1	50% (active)
CC1C(c2ccccc2)=[N+]([O-])C2(CCCC2)N1O (centres undefined)	18.6% (inactive)
Cc1cc(C(F)(F)F)c(C#N)c(SCC(=O)NC2CC2)n1	-6.7% (inactive)
O=C(CN1C(=O)NC2(CCCCC2)C1=O)NCCC1=CCCCC1	2.8% (inactive)

SMILES	activation
CCc1ccccc1NC1c2ccccc2C(=O)N1c1cccnc1 (centres undefined)	-5.1% (inactive)
O=C(NCc1ccco1)c1nc(-c2ccccc2)n(-c2ccccc2)n1	-4.9% (inactive)
Fc1cc(F)c2nc(N3CCOCC3)sc2c1	52.6% (active)
O=C1CC(N2CCN(C(c3ccccc3)c3ccccc3)CC2)C(=O)N1 (centres undefined)	-23% (inactive)
O=C(NC1=NCCS1)c1ccc(Cl)s1	66.2% (active)
CCS(=O)(=O)N1CCCC(C(=O)NCCCN(C)Cc2ccccc2)C1 (centres undefined)	-14.4% (inactive)
CC(=O)Nc1ccn(Cc2c(F)cccc2Cl)n1	42.1% (inactive)
CCOC(=O)C1CCc2nc3ccccc3c(=O)n21 (centres undefined)	2.2% (inactive)
Cn1c(=NC(=O)C2CC2)sc2cc(F)cc(F)c21	-2% (inactive)
CC(C)COC(=O)c1ccc(NC(=O)C2C3C=CC(C3)C2C(=O)O)cc1 (centres undefined)	63.7% (active)
Cc1cc(C)nc(NC(=O)Nc2ccccc2C(F)(F)F)n1	14.8% (inactive)
CCN1C(=O)/C(=C2\SC(N3CCCCC3)=NC2=O)c2ccccc21	53.9% (active)
CCC(Oc1ccccc1)C(=O)NCc1cccnc1 (centres undefined)	-4.9% (inactive)
O=C(c1cc(-c2ccc(O)cc2)on1)N1CCCc2ccccc21	47.5% (inactive)
OC(COc1ccc2ccccc2c1)CN1CCOCC1 (centres undefined)	39.4% (inactive)
O=C(Nc1ccc(Cl)cn1)c1cnn2cccnc12	63.8% (active)
COc1ccc(-c2cc(C(=O)NC(C(=O)O)C(C)C)c(C)o2)cc1OC (centres undefined)	56.5% (active)
O=C(Nc1ccc(Cl)cc1)c1ccsn1	73.5% (active)
Cc1ccc(C(=O)Nc2ccc3c(c2)OCO3)cc1S(=O)(=O)N1CCCCC1	22.6% (inactive)
CCCCCCOC(=O)NCC(O)c1ccccc1 (centres undefined)	52.5% (active)
CC(C)CNC(=O)c1cc(-c2ccc(Br)cc2)on1	52.5% (active)
Cn1c(/C(C#N)=C2/CCCCCN2)nc2ccccc21	9.6% (inactive)
Fc1ccc2nc(Nc3nc4c(s3)CCCC4)sc2c1	90% (active)
C=CCn1c(C)cc(C(=O)CN2C(=O)c3ccccc3C2=O)c1C	27.3% (inactive)
CC(=O)Nc1ccc(S(=O)(=O)N2CCN(C3CCCCCCC3)CC2)cc1	-6.4% (inactive)
Cc1cccc(-n2c(N)c(C(=O)N3CCN(C)CC3)sc2=S)c1	3.5% (inactive)

— PubChem BioAssay AID522 (The Scripps Research Institute Molecular Screening Center, 2006)
